Data set [1] relates to HepG2. The experiment in a line: Cytotoxicity against human HepG2 cells after 72 hrs by luminescence assay. As to conditions: hepg2, 72 h. Type of data set: cell-based.
Data set [2] in a line: Solubility of the compound in phosphate buffered saline by UV spectrophotometry. Type of data set: physicochemical.
Data set [3] has as its system HEK293. The experiment in a line: Cytotoxicity against human HEK293 cells after 72 hrs by luminescence assay. In kind it is cell-based. As to conditions: hek293, 72 h.
Data set [4] concerns Raji. As to the kind of experiment: Cytotoxicity against human Raji cells after 72 hrs by luminescence assay. In kind it is cell-based.
Data set [5] has as its system BJ. As to the kind of experiment: Cytotoxicity against human BJ cells after 72 hrs by luminescence assay. Type of data set: cell-based.
Data set [6] deals with Voltage-gated inwardly rectifying potassium channel KCNH2 (Homo sapiens, UniProt Q12809). As to the kind of experiment: Inhibition of human cloned ERG channel expressed in chinese hamster CHO cells after 5 mins by patch clamp assay. Type of data set: cell-based.
Chain of Voltage-gated inwardly rectifying potassium channel KCNH2 (Q12809 whole entry): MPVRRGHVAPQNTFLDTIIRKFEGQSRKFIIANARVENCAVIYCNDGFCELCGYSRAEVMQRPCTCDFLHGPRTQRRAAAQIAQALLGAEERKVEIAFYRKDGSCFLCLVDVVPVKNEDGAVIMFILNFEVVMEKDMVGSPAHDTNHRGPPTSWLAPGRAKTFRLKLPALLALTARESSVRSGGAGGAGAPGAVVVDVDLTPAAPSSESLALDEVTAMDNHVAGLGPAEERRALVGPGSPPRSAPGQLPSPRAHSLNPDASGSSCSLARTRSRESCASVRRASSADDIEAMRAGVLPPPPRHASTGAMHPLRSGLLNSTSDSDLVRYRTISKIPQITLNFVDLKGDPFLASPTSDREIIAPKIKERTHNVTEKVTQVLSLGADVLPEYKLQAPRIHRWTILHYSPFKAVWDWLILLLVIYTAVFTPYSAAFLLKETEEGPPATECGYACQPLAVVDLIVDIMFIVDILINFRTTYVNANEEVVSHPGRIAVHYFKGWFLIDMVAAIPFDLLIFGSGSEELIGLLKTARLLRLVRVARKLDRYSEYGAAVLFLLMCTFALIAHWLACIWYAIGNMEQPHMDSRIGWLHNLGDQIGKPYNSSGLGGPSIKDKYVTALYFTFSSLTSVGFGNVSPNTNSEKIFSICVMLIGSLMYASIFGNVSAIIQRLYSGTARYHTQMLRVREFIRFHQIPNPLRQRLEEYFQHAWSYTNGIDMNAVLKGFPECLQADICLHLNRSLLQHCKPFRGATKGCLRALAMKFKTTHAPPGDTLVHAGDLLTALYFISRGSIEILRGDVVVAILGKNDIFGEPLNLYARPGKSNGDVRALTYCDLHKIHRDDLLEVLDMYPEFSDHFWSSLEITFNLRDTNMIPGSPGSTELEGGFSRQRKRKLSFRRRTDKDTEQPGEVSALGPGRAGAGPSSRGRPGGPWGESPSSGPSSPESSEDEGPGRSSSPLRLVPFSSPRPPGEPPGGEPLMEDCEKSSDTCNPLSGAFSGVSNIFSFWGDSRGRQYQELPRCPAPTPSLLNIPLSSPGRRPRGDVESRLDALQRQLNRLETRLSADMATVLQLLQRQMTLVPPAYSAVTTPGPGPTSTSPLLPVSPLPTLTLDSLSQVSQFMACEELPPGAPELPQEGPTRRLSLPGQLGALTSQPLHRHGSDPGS
Data set [7] can be described thus: Selectivity ratio of EC50 for human HepG2 cells to EC50 for Plasmodium falciparum.
Data set [8] relates to hERG. The experiment in a line: Therapeutic index, ratio of IC50 for human ERG expressed in CHO cells to EC50 for chloroquine-resistant Plasmodium falciparum K1. Type of data set: cell-based. As to conditions: hamster, CHO cells expressing human ERG; read-out: Ratio IC50/EC50.
Data set [9] is described as follows: Chemical stability in simulated gastric fluid at pH 5 over 24 hrs. Type of data set: physicochemical. As to conditions: simulated gi fluid, pH 5, 24 h.
For data set [10], the system named is Plasmodium falciparum. The experiment in a line: Antimalarial activity against erythrocytic stage of chloroquine-sensitive Plasmodium falciparum 3D7 after 72 hrs by spectrophotometry. In kind it is functional, organism-based. As to conditions: 3D7, 72 h.
For data set [11], the system named is Plasma. The experiment in a line: Metabolic stability in mouse plasma over 24 hrs. In kind it is ADME, cell-free.
Data set [12] concerns Plasmodium falciparum. The experiment in a line: Antimalarial activity against erythrocytic stage of chloroquine-resistant Plasmodium falciparum K1 after 72 hrs by spectrophotometry. In kind it is functional, organism-based. As to conditions: K1, 72 h.
Data set [13] is described as follows: Chemical stability in simulated gastric fluid at pH 2 over 24 hrs. Type of data set: physicochemical. As to conditions: simulated gi fluid, pH 2, 24 h.
For data set [14], the target named is T1, Sodium channel protein type 5 subunit alpha (Homo sapiens, UniProt Q14524). As to the kind of experiment: Inhibition of human cloned Nav1.5 channel expressed in chinese hamster CHO cells assessed as phasic inhibition after 5 mins by patch clamp assay. Type of data set: cell-based.
T1 sequence (Q14524 whole entry): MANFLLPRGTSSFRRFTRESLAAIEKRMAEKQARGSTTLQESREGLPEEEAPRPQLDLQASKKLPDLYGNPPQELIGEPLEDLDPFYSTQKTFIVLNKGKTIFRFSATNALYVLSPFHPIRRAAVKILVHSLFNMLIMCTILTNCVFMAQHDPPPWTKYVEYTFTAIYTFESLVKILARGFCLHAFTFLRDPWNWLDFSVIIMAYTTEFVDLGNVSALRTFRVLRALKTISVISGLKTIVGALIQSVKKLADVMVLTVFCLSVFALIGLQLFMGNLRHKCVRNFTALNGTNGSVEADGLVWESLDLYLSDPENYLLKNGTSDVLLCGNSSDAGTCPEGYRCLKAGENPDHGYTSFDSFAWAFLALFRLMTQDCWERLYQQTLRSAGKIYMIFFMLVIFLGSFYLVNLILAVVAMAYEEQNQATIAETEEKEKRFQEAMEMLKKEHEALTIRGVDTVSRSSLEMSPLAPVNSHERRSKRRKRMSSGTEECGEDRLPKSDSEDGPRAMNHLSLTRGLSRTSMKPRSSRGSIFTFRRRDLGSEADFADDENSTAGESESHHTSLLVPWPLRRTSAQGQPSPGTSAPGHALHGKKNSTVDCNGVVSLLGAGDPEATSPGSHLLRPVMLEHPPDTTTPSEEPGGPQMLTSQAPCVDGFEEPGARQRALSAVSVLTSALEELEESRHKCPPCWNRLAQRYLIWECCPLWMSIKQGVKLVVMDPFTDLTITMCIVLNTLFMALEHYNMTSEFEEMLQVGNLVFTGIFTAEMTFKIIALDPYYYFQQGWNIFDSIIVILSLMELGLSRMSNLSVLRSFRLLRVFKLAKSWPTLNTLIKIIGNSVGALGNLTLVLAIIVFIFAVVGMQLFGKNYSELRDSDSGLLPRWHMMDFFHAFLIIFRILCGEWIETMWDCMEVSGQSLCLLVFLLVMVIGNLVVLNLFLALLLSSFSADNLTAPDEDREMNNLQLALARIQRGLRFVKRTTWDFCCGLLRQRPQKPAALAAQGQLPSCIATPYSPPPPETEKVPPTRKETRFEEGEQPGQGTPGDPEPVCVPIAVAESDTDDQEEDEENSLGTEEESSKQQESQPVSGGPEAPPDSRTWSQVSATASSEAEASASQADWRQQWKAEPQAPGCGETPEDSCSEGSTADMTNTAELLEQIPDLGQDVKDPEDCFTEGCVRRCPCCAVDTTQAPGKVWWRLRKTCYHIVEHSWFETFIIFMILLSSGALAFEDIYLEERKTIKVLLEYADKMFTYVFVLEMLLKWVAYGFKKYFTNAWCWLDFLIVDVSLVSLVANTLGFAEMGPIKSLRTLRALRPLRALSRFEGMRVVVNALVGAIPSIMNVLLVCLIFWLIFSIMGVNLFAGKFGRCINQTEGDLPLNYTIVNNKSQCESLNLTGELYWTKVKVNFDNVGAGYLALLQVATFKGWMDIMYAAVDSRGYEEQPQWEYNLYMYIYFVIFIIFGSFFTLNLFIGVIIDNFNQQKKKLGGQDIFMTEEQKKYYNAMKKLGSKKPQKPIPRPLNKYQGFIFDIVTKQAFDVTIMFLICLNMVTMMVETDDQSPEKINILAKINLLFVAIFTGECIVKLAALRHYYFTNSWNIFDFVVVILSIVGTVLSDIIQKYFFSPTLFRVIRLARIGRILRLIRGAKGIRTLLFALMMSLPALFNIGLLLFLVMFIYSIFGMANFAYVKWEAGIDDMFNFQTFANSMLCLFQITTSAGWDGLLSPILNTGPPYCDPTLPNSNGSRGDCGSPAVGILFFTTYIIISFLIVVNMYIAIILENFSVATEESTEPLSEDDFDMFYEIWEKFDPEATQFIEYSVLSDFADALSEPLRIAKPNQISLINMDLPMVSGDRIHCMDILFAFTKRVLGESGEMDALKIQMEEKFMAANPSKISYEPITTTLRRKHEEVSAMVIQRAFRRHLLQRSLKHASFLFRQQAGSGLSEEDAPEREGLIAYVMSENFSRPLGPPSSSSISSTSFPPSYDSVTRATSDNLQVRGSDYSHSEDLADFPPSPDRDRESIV
For data set [15], the target named is Sulfonylurea receptor 2, Kir6.2 (Homo sapiens, UniProt O60706+Q14654). The experiment in a line: Inhibition of human kir6.2/SUR2A ion channel coexpressed in human HEK293 cells after 5 mins by patch clamp assay. In kind it is cell-based. The essentials:
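Human KCNJ11 (Kir6.2) and SUR2A were co-expressed in HEK293 cells to give the ATP-sensitive current IKATP. The assay was run at room temperature by automated parallel patch clamp, with dose-response at 0.2, 0.6, 1.6 and 5 µM. Exposure was 5 min per concentration, with each concentration in two cells (n ≥ 2).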
(In patch-clamp work, channel activity is measured electrically.)

The target of data set [16] is T1, Sodium channel protein type 5 subunit alpha. The experiment in a line: Inhibition of human cloned Nav1.5 channel expressed in chinese hamster CHO cells assessed as tonic inhibition after 5 mins by patch clamp assay. In kind it is cell-based.

Molecules are shown by their SMILES. A value given as a limit tells only on which side of the number the result lay.

Chain of Sulfonylurea receptor 2, Kir6.2 (Q14654 whole entry): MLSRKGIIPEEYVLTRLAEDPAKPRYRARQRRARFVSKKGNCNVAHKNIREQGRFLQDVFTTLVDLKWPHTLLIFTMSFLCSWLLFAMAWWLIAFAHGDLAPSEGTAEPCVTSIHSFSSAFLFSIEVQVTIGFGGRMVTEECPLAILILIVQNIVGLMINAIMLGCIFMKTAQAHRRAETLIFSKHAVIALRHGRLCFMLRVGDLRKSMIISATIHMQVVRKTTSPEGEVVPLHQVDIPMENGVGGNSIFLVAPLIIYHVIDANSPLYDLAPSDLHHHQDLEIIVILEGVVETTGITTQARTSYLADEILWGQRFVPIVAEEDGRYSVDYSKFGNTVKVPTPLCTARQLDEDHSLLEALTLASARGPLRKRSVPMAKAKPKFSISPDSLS
Chain of Sulfonylurea receptor 2, Kir6.2 (O60706 whole entry): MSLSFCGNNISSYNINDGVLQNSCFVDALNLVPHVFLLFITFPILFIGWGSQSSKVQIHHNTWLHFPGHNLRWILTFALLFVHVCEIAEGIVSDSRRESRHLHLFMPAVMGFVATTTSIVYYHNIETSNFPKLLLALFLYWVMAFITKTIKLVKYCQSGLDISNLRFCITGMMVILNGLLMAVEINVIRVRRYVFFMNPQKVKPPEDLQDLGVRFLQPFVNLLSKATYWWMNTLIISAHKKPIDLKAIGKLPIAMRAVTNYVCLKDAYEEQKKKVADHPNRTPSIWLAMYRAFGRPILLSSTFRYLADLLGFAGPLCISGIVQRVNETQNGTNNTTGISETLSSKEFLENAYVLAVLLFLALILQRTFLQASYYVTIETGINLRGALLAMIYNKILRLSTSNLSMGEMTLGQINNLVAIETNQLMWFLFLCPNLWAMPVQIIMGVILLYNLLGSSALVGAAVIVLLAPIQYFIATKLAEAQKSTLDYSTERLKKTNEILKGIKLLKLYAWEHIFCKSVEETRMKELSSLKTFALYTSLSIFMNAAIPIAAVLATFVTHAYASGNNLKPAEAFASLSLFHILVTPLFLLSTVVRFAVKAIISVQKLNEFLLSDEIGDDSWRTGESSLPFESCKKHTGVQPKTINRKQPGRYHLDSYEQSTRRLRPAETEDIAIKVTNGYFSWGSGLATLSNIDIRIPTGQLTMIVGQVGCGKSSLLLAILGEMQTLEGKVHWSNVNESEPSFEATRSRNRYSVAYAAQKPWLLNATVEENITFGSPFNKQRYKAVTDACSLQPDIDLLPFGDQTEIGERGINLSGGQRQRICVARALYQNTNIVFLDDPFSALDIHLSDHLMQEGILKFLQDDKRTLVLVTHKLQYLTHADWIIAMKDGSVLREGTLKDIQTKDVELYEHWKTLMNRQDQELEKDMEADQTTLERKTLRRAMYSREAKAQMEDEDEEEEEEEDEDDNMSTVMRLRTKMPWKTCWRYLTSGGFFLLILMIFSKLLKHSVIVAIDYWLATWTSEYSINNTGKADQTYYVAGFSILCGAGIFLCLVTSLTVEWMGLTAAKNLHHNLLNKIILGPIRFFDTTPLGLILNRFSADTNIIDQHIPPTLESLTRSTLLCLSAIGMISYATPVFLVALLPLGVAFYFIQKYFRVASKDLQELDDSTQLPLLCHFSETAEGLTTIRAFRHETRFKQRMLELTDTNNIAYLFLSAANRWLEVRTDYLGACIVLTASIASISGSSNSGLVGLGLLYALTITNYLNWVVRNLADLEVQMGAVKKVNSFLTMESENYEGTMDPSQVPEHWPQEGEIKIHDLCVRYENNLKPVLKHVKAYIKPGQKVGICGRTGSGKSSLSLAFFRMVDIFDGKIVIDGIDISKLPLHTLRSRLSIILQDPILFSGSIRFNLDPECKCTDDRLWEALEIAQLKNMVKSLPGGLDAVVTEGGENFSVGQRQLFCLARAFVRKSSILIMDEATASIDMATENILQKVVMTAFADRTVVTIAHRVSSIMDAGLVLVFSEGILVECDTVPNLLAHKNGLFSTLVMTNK

Take `Cl.O=C(CCc1ccccc1)c1ccccc1OCC(O)CN1CCN(C(c2ccccc2)c2ccccc2)CC1` (racemic): the Activity result in data set [1], in [3], in data set [4] and in [5] was “Non-toxic” in each case. The amount in solution in data set [2] (solubility) came to 0.2 µM. Moreover, half-maximal inhibition in [6] (IC50) required 2.6 µM. Further, the selectivity ratio is greater than 10 in data set [7] and 26 in data set [8]. Also, the Stability entry in data set [9], in data set [11] and in data set [13] was “Stable” each time. Also, the EC50 (commonly the concentration needed to bring the measured effect to its halfway point) in data set [10] stood at 0.06 µM; in [12] it was 0.1 µM.

With `Cl.O=C(CCc1ccc(F)cc1)c1ccccc1OCC(O)CN1CCN(C(c2ccccc2)c2ccccc2)CC1` (racemic), the Activity entry in data set [1], in [3], in data set [4] and in data set [5] was “Non-toxic” each time. Further, in [7], the selectivity ratio is greater than 10. For the same molecule, the EC50 in [10] and in [12] was less than 0.1 µM in each case.

With `Cl.O=C(CCc1ccccc1)c1ccccc1OCC(O)CN1CCC(c2ccccc2)CC1` (racemic), the Activity entry in data set [1], in [3], in data set [4] and in data set [5] was “Non-toxic” each time. Besides, in data set [2], the solubility (commonly the dissolved amount per volume that the medium holds) was 7.27 µM. The IC50 in data set [14], in data set [15] and in data set [16] was greater than 5 µM each time. Besides, the Stability entry in data set [9], in data set [11] and in data set [13] was “Stable” each time.

`Cc1ccc(N2CCN(CC(O)COc3ccccc3C(=O)CCc3ccccc3)CC2)cc1.Cl` (racemic): the Activity entry in [1], in [3], in data set [4] and in data set [5] was “Non-toxic” each time. Also, the 50% inhibitory concentration (IC50) (commonly the concentration needed to halve the response being measured) was greater than 5 µM in data set [14], 4.31 µM in [6], greater than 5 µM in data set [15] and greater than 5 µM in [16].

`Cl.O=C(CCc1ccccc1)c1cc(F)ccc1OCC(O)CN1CCN(C(c2ccccc2)c2ccccc2)CC1` (racemic): the Activity entry in data set [1], in [3], in data set [4] and in [5] was “Non-toxic” in each case. The amount in solution in [2] (solubility) came to 0.11 µM. Further, the IC50 in data set [14], in data set [15] and in data set [16] was greater than 5 µM throughout. The Stability result in data set [9], in data set [11] and in data set [13] was “Stable” throughout.
